Source: ChEMBL document CHEMBL3745665, “Discovery of benzamides as potent human β3 adrenergic receptor agonists” (Bioorg Med Chem Lett, 2016)
pEC50, pIC50: −log10 of the molar value.

Experiments:
[1] = target: T1, Beta-3 adrenergic receptor (Homo sapiens, UniProt P13945); test: Agonist activity at human beta-3 adrenergic receptor expressed in CHO cells assessed as increase in cAMP level after 30 mins by LANCE TR-FRET assay; format: functional, cell-based
Target sequence in this assay (P13945 whole entry): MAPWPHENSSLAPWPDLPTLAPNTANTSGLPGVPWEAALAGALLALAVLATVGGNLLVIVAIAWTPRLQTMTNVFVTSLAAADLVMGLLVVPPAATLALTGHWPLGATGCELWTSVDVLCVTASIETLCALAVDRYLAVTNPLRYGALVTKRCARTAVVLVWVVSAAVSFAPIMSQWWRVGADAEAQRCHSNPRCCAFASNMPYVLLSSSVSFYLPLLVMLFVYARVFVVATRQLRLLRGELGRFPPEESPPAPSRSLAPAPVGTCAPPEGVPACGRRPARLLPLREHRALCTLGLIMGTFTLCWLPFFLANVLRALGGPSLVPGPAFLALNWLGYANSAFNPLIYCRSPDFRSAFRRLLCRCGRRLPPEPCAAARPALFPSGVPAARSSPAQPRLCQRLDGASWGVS

[2] = target: T1, Beta-3 adrenergic receptor; test: Agonist activity at human beta-3 adrenergic receptor expressed in CHO cells assessed as increase in cAMP level after 30 mins by LANCE TR-FRET assay relative to R-(-)-isoproterenol; format: functional, cell-based
In short: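 Efficacy: the fitted maximal value of each test compound's concentration–response curve, expressed as a percent of the maximal response to R-(−)-isoproterenol.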
Target sequence in this assay (P13945 whole entry, looked up): as the sequence (P13945 whole entry) above

[3] = target: Beta-1 adrenergic receptor (Homo sapiens, UniProt P08588); test: Displacement of [125I]CYP from human beta-1 adrenergic receptor expressed in CHO cell membrane after 1 hr by scintillation counting method; format: cell membranes
[4] = target: Beta-2 adrenergic receptor (Homo sapiens, UniProt P07550); test: Displacement of [125I]CYP from human beta-2 adrenergic receptor expressed in CHO cell membrane after 1 hr by scintillation counting method; format: cell membranes
[5] = target: Voltage-gated inwardly rectifying potassium channel KCNH2 (Homo sapiens, UniProt Q12809); test: Inhibition of human ERG by IKr binding assay
[6] = Plasma clearance in rat at 1 mg/kg, iv or 2 mg/kg, po; format: ADME, organism-based
[7] = Plasma clearance in dog at 0.5 mg/kg, iv or 2 mg/kg, po; format: ADME, organism-based, Canis lupus familiaris
[8] = Volume of distribution in rat at 1 mg/kg, iv or 2 mg/kg, po; format: ADME, organism-based; details: in vivo
[9] = Volume of distribution in dog at 0.5 mg/kg, iv or 2 mg/kg, po; format: ADME, organism-based, Canis lupus familiaris; details: in vivo
[10] = Half life in rat at 1 mg/kg, iv or 2 mg/kg, po; format: ADME, organism-based; details: in vivo
[11] = Half life in dog at 0.5 mg/kg, iv or 2 mg/kg, po; format: ADME, organism-based, Canis lupus familiaris; details: in vivo
Rattus norvegicus = test: Dose normalized AUC in rat at 2 mg/kg, po; format: ADME, organism-based; details: in vivo
Canis familiaris = test: Dose normalized AUC in dog at 2 mg/kg, po; format: ADME, organism-based, Canis lupus familiaris; details: in vivo
[12] = Oral bioavailability in rat at 2 mg/kg; format: ADME, organism-based; details: in vivo
[13] = Oral bioavailability in dog at 2 mg/kg; format: ADME, organism-based, Canis lupus familiaris; details: in vivo
Rhesus monkey = test: Dose normalized AUC in po dosed rhesus monkey; format: ADME, organism-based, Macaca mulatta; details: in vivo
[14] = Plasma clearance in rhesus monkey; format: ADME, organism-based, Macaca mulatta
[15] = Volume of distribution in rhesus monkey; format: ADME, organism-based, Macaca mulatta; details: in vivo
[16] = Half life in rhesus monkey; format: ADME, organism-based, Macaca mulatta; details: in vivo
[17] = Oral bioavailability rhesus monkey; format: ADME, organism-based, Macaca mulatta; details: in vivo
[18] = Stability in human liver microsomes assessed as residual compound after 45 mins; format: ADME; details: read-out: Stability
[19] = Stability in dog liver microsomes assessed as residual compound after 45 mins; format: ADME, Canis lupus familiaris; details: read-out: Stability
[20] = Stability in rat liver microsomes assessed as residual compound after 45 mins; format: ADME; details: read-out: Stability
[21] = Stability in rhesus monkey liver microsomes assessed as residual compound after 45 mins; format: ADME, Macaca mulatta; details: read-out: Stability
[22] = Stability in human hepatocytes assessed as residual compound after 60 mins; format: ADME, cell-based, Hepatocyte; details: read-out: Stability
[23] = Stability in dog hepatocytes assessed as residual compound after 60 mins; format: ADME, cell-based, Canis lupus familiaris, Hepatocyte; details: read-out: Stability
[24] = Stability in rat hepatocytes assessed as residual compound after 60 mins; format: ADME, cell-based, Hepatocyte; details: read-out: Stability

Sequence of Beta-2 adrenergic receptor (P07550 whole entry): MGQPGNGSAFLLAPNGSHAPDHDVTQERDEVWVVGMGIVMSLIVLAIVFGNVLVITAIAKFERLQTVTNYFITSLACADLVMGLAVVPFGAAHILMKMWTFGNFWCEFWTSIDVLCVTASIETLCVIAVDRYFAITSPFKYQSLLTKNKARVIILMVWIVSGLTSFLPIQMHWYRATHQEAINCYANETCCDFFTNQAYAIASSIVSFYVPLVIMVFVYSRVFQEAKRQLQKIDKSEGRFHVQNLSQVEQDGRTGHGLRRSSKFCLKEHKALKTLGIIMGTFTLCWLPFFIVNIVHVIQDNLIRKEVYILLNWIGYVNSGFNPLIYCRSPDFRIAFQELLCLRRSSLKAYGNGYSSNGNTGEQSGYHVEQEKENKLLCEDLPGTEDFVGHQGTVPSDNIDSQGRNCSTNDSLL
Sequence of Beta-1 adrenergic receptor (P08588 whole entry): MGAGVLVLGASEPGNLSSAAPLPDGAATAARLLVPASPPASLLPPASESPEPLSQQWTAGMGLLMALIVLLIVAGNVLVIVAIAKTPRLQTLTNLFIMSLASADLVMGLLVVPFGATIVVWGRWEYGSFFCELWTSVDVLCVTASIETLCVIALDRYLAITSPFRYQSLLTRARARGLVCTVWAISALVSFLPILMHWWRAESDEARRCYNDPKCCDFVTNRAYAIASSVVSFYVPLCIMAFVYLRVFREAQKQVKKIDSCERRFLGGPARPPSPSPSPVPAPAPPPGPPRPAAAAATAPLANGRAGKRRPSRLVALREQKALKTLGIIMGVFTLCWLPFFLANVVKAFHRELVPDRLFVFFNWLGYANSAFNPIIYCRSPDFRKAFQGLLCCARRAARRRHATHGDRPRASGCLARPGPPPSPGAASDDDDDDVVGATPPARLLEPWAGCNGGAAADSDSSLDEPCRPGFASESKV
Sequence of Voltage-gated inwardly rectifying potassium channel KCNH2 (Q12809 whole entry): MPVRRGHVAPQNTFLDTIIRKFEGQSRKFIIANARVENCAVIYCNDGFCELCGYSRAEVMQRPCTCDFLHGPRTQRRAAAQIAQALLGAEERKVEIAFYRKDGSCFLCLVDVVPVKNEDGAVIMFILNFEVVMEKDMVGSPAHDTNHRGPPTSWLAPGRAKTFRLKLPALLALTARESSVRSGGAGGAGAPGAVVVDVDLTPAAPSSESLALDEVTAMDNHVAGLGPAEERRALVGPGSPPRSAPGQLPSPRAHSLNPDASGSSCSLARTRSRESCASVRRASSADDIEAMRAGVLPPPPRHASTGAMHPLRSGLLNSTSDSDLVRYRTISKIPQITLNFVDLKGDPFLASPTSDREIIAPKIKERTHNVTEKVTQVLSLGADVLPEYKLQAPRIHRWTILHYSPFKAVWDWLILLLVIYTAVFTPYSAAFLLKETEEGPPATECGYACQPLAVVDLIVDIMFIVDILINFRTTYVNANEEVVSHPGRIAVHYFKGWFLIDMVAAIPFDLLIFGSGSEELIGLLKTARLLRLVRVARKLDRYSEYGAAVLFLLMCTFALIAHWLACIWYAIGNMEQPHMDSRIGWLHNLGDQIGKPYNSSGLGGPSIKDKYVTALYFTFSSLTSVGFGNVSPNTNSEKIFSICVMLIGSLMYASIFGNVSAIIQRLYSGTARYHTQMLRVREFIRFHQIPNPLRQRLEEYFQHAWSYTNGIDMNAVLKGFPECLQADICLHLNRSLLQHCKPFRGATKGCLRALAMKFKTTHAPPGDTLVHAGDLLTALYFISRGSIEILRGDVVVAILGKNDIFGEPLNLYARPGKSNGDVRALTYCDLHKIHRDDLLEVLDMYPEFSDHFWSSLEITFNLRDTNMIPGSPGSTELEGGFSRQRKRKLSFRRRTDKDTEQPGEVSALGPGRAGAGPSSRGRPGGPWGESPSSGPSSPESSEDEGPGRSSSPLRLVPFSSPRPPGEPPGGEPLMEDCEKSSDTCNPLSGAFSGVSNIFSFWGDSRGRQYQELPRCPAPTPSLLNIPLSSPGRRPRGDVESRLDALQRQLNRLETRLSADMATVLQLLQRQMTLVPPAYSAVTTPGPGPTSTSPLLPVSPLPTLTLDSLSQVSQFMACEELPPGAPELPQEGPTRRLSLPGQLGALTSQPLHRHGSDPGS

Row | pEC50 [1] | %max [2] [%] | pIC50 [3] | pIC50 [4] | clearance [6] [mL/min/kg] | Vd [8] [L/kg] | half-life [10] [h] | AUC/dose (Rattus norvegicus) [µM·h/mg/kg] | bioavailability [12] [%] | Compound | pIC50 [5] | further results
1 | 8.43 | 84 |  |  |  |  |  |  |  | O=C(Nc1ccc(C[C@@H]2CC[C@H]([C@H](O)c3cccnc3)N2)cc1)C1CCc2ccnn21 (some centres undefined) |  | 
2 | 7.62 | 84 | < 4.70 | 5.28 |  |  |  |  |  | Nc1nc(CNC(=O)c2ccc(C[C@@H]3CC[C@H]([C@H](O)c4ccccc4)N3)cc2)cs1 | < 4.52 | 
3 | 8.51 | 97 | < 4.70 | < 4.70 | 56 | 9.3 | 3 | 0.21 | 33 | CCc1nnc([C@H]2[C@@H]3CN(C(=O)c4ccc(C[C@@H]5CC[C@H]([C@H](O)c6ccccc6)N5)cc4)C[C@@H]32)o1 |  | AUC/dose (Rhesus monkey): 0.06 µM·h; clearance [7]: 36 mL/min/kg; Vd [9]: 9.2 L/kg; half-life [11]: 3.7 h; clearance [14]: 30 mL/min/kg; Vd [15]: 5.2 L/kg; half-life [16]: 2.4 h; AUC/dose (Canis familiaris): 0.46 µM·h; bioavailability [13]: 44%; bioavailability [17]: 5%
4 |  | 99 |  |  |  |  |  |  |  | Nc1nc(CC(=O)Nc2ccc(C[C@@H]3CC[C@H]([C@H](O)c4ccccc4)N3)cc2)cs1 |  | 
5 | 9.31 | 90 | < 4.70 | 4.87 |  |  |  |  |  | CCOC(=O)[C@H]1[C@@H]2CN(C(=O)c3ccc(C[C@@H]4CC[C@H]([C@H](O)c5ccccc5)N4)cc3)C[C@@H]21 |  | 
6 | 8.77 | 101 | < 4.70 | < 4.70 | 62 | 9 | 1.4 | 0.26 | 43 | O=C(c1ccc(C[C@@H]2CC[C@H]([C@H](O)c3ccccc3)N2)cc1)N1C[C@@H]2[C@H](C1)[C@H]2c1nnco1 | 4.26 | remaining at 0.75 h [18]: 84%; remaining at 0.75 h [19]: 73%; remaining at 0.75 h [20]: 98%; remaining at 0.75 h [21]: 80%; remaining at 1 h [22]: ≥ 85%; remaining at 1 h [23]: ≥ 85%; remaining at 1 h [24]: ≥ 85%

Further lines, the compound ahead of its results:

Row | Compound | pEC50 [1] | %max [2] [%] | pIC50 [3] | pIC50 [4] | clearance [6] [mL/min/kg] | Vd [8] [L/kg] | half-life [10] [h] | AUC/dose (Rattus norvegicus) [µM·h/mg/kg] | bioavailability [12] [%] | pIC50 [5] | further results
7 | CCOC(=O)[C@@H]1[C@@H]2CN(C(=O)c3ccc(C[C@@H]4CC[C@H]([C@H](O)c5ccccc5)N4)cc3)C[C@@H]21 | 7.12 | 97 | < 4.70 | < 4.70 |  |  |  |  |  |  | 
8 | CCS(=O)(=O)C1CCN(C(=O)c2ccc(C[C@@H]3CC[C@H]([C@H](O)c4ccccc4)N3)cc2)CC1 | 8.01 | 100 | < 4.70 | < 4.70 |  |  |  |  |  | < 4.22 | 
9 | Cn1nnc([C@H]2[C@@H]3CN(C(=O)c4ccc(C[C@@H]5CC[C@H]([C@H](O)c6ccccc6)N5)cc4)C[C@@H]32)n1 | 8.27 | 97 | < 4.70 | < 4.70 | 29 | 6.5 | 3.2 | 0.73 | 56 | 4.77 | clearance [7]: 19 mL/min/kg; Vd [9]: 5.5 L/kg; half-life [11]: 3.7 h; AUC/dose (Canis familiaris): 0.99 µM·h; bioavailability [13]: 51%
10 | CC1(C)CC2(CCN(C(=O)c3ccc(C[C@@H]4CC[C@H]([C@H](O)c5ccccc5)N4)cc3)CC2)C(=O)O1 | 8.72 | 85 | < 4.70 | 4.96 | 86 | 9.5 | 2 | 0.16 | 38 | 4.51 | 
11 | CCOC(=O)C1CCN(C(=O)c2ccc(C[C@@H]3CC[C@H]([C@H](O)c4ccccc4)N3)cc2)CC1 | 7.20 | 95 | < 4.70 | 4.96 |  |  |  |  |  |  | 
12 | O=C(c1ccc(C[C@@H]2CC[C@H]([C@H](O)c3ccccc3)N2)cc1)N1CCC2(CCOC2=O)CC1 | 8.48 | 89 | < 4.70 | 5.25 | 56 | 7.2 | 2.5 | 0.21 | 31 | 4.34 | clearance [7]: 31 mL/min/kg; Vd [9]: 7.4 L/kg; half-life [11]: 3.2 h; AUC/dose (Canis familiaris): 0.23 µM·h; bioavailability [13]: 17%; remaining at 0.75 h [18]: 53%; remaining at 0.75 h [19]: 78%; remaining at 0.75 h [20]: 56%
